“Also recorded” adds a separate entry of the source. Starred links: 1 amine or outer side, 2 acyl side, 3 side chain; linkers in the order of their positions; H or OH if unused. Non-standard residues stand in square brackets, D forms with d. Residues, ends and D or L forms follow the SMILES beside them. *: point of attachment. X2 = CCC(=O)CC1CC(C)CC(C(=O)[*:2])N1[*:1]; X1 = CCCCCCCCC(C)C(=O)*; Aib = CC(C)(N)C(=O)O; X3 = CC(CN(C)CCO)N*
Legend:
[1] = test system: AQP1-expressing fibroblasts (2497 cells); test: Calcein fluorescence quenching cell volume assay in 2497 fibroblasts; type: cell-based, mouse; settings: 0.2 mM, 3 min preincubation, hyperosmotic challenge
Procedure, shortened: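 Mouse 2497 fibroblasts with endogenous AQP1 were grown in DMEM with 10% FBS at 37 °C. Cells were plated at 12 000 per well and assayed 24–48 h later at 80–85% confluence. They were loaded with 10 μM calcein-AM for 45 min at 37 °C and preincubated with the agent before the osmotic step. Fluorescence was read at ex 490/em 520 nm every 0.5 s: 15 s baseline, 35 s after hyperosmolar PBS (0.5 M NaCl), then 40 s after water. Shrinkage time constant came from an exponential fit.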

[2] = test system: primary mouse astrocytes expressing endogenous AQP4; test: Calcein fluorescence quenching cell volume assay in primary mouse astrocytes; type: cell-based; settings: for alteration of water flux kinetics / cell volume regulation (RVI, RVD, shrinkage): 20 μM, 15 min incubation, osmotic shock
AQP4 = AQP4 (Rattus norvegicus, UniProt P47863); type: biochemical
Procedure, shortened: (§1)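 Plasma membrane vesicles from rat TNC1 cells were made by homogenisation in sucrose/EDTA/protease-inhibitor buffer (pH 7.2), a 4000g 15 min spin, then pelleting of the supernatant at 17 000g for 45 min. Vesicles at 0.5 mg protein/mL in 50 mM sucrose, 10 mM Tris-HCl pH 7.4 were preincubated 15 min with test compound. Stopped-flow mixing imposed a 250 mOsm inward sucrose gradient. Volume decrease was followed by 90° scatter at 530 nm, and time constant was computed.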

[3] = target: T1, AQP1 (native, erythrocytes) (Rattus norvegicus, UniProt P29975); test: Stopped-flow light scattering water transport in erythrocytes; type: cell-based
T1 sequence (P29975 1-269): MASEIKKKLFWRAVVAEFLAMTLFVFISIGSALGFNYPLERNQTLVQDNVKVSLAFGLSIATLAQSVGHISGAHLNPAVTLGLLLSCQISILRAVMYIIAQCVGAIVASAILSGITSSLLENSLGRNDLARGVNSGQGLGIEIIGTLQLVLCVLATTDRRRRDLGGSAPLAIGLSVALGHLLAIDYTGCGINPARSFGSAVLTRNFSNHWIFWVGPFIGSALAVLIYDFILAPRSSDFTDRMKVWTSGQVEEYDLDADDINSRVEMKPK
Procedure, shortened: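 Erythrocytes came from heparinised Wistar rat blood, were washed three times in PBS (800g, 4 °C, 10 min) and used within 24 h. At 1% haematocrit in PBS they were preincubated 15 min with test compound, then stopped-flow mixed with equal-volume hyperosmolar PBS to give a 250 mOsm inward gradient. Shrinkage was recorded by light scattering at 600 nm at 12 °C.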

[4] = target: AQP4 (M23 isoform) in transfected TNC1 cells (Rattus norvegicus, UniProt P47863); test: Calcein fluorescence quenching cell volume assay in AQP4-transfected TNC1 cells; type: cell-based; settings: 20 uM
Procedure, shortened: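 Rat TNC1 astrocytoma cells were stably co-transfected with rat AQP4 M23 (aa23–323) cDNA and a puromycin-resistance vector, then maintained in 2 μg/mL puromycin. Cells were plated at 12 000 per well and loaded with 10 μM calcein-AM for 45 min at 37 °C. Test compound was given for 15 min at 20 μM final. Calcein fluorescence (490/520 nm) was recorded every 0.5 s through a hyperosmolar NaCl challenge and isosmotic restoration. Shrinkage time constant came from an exponential fit.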

[5] = test system: vesicles from TNC1-untransfected cells; test: Stopped-flow light scattering in vesicles from untransfected TNC1 cells; type: biochemical, rat; settings: 20 μM, data not shown
Procedure, shortened: as §1

Chain of AQP4 (P47863 23-323): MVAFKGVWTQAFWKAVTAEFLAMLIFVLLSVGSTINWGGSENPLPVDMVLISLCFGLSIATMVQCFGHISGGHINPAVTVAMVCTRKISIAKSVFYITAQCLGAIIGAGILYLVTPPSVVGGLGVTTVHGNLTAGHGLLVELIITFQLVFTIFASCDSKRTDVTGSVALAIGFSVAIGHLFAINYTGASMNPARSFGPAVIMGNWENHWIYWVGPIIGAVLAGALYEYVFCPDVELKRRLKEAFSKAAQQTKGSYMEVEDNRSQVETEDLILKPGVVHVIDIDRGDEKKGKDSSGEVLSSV
Chain of AQP4 (M23 isoform) in transfected TNC1 cells (P47863 23-323): as above

[Cl][Hg][Cl] [HgCl2, mercuric chloride]
reduction of the cell shrinkage rate [1]: 52.7 ± 3%
effect on time course/kinetics of cell shrinkage ([2]; astrocytes pretreated with 0.2 mM, 3 min): did not change significantly; also recorded: lack of effect

CCC[CH2][Pb]([Cl])([CH2]CCC)[CH2]CCC [NSC168597, tributyl-chloroplumbane]
effect on AQP4 (AQP4): inhibitory effects
effect on AQP1 [3]: inhibitory effects

CCCCCCCCC(C)C(=O)N1CCCC1C(=O)N1C(CC(=O)CC)CC(C)CC1C(=O)NC(C)C(=O)NC(C)(C)C(=O)NC(C)(C)C(=O)NC(C(=O)NC(C)C(=O)NC(C)(C)C(=O)NC(C)(C)C(=O)NC(C)CN(C)CCO)C(C)CC (stereo not shown) [NSC301460, trichopolin] (X1-P[X2]A[Aib][Aib]IA[Aib][Aib]-X3; configuration not given here)
alteration of water flux kinetics / cell volume regulation (RVI, RVD, shrinkage) [2]: affected shrinkage rate

CCCCCn1cc2c3c(cccc31)C1C=C(C)CN(C)[C@@H]1C2.Cc1ccc(C(=O)OC(C(=O)O)C(OC(=O)c2ccc(C)cc2)C(=O)O)cc1 (stereo not shown) [NSC600681]
AQP4-mediated cell shrinkage time constant [4]: significantly longer

OCCN1CCN(CCCN2c3ccccc3Sc3ccc(C(F)(F)F)cc32)CC1 [fluphenazine]
alteration of water flux kinetics / cell volume regulation (RVI, RVD, shrinkage) [2]: Altered cell volume regulation

COc1ccc(CCN2CCC(Nc3nc4ccccc4n3Cc3ccc(F)cc3)CC2)cc1 [astemizole]
alteration of water flux kinetics / cell volume regulation (RVI, RVD, shrinkage) [2]: Altered cell volume regulation

CCC[CH2][Sn]([CH2]CCC)([CH2]CCC)[O]c1cc(Cl)c(Cl)cc1Cl [NSC164914, tributyl-(2,4,5-trichlorophenoxy)stannane]
reduction of shrinkage kinetics [5]: no significant reduction
effect on AQP4 (AQP4): inhibitory effects
alteration of water flux kinetics / cell volume regulation (RVI, RVD, shrinkage) [2]: affected shrinkage rate
effect on AQP1 [3]: inhibitory effects
inhibition of the shrinkage rate ([3]; 40 μM): ~ 64%
